# Screening data deposited in PubChem BioAssay by several laboratories.
# SENP6 inh – SENP6 protease inhibitors, primary screen, biochemical, luminescence, uHTS; Recombinant SENP6 catalytic domain, aminoluciferin luminescence; inhibition, % at 10 µM; Sentrin-specific protease 6 (Homo sapiens), Q9GZR1; 330,000 compounds, 1.8% hits;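 active means inhibition above about 50% at the single tested dose, limit read from the data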;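 further: plate controls were DMSO wells with enzyme for no effect and DMSO wells lacking enzyme for full effect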
# SENP1 inh – human SENP1 catalytic domain inhibitors, primary screen, biochemical, FRET, uHTS | Sentrin-specific protease 1 (Homo sapiens), Q9P0U3 | recombinant SENP1 catalytic domain, CyPet-SUMO1-YPet FRET cleavage | inhibition, % at 10 µM | 360,000 compounds, 0.21% hits | AID 624204, 2012;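 active means inhibition at least 30% at 10 µM, raw YFP signal under a set limit, fluorescence ratio 0.5 to 1.5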;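 further: 0% = enzyme with DMSO and 100% = no enzyme wells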
#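 Controls: no-enzyme wells low, DMSO-plus-enzyme wells high control. Test system: human recombinant His6-tagged SENP1 catalytic domain enzyme. Reagent: SFCypet-SUMO1-SFYpet FRET protein substrate, 25 nM final. Doses: one dose per compound, 10 µM, 0.5% DMSO. Detection: FRET, CFP and YFP emission. Timing: 50 min reaction at room temperature.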
# SENP8 block-1 – human SENP8 protease inhibitors, primary screen, biochemical, fluorescence, Nedd8 protein substrate, uHTS; Sentrin-specific protease 8 (Homo sapiens), Q96LD8; AID 602440, 2012; recombinant SENP8; 360,000 compounds, 0.64% hits; inhibition, % at 20 µM; in the data active means inhibition mostly above about 40%, no sharp cut-off; inactive means mostly below about 27%
# SENP8 block-2 – SENP8 protease inhibitors, primary screen, biochemical, luminescence. Sentrin-specific protease 8 (Homo sapiens), Q96LD8. purified SENP8, Z-RLRGG-aminoluciferin cleavage. 330,000 compounds, 1.2% hits. inhibition, % at 10 µM; in the data active means inhibition above about 50%
# Platelet DG rel – inhibitors of platelet dense granule secretion, primary screen, cell-based, MLPCN, human platelets; human platelet-rich plasma, SFLLRN dense granule ATP release, luminescence; inhibition, %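 (compounds screened at 7.5 µM in platelet-rich plasma)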; 300,000 compounds, 0.22% hits;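 active means mean replicate score, as percent of positive control, at or above 50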
# SENP7 block – SENP7 protease inhibitors, primary screen, biochemical, luminescence, uHTS; Sentrin-specific protease 7 (Homo sapiens), Q9BQF6; recombinant SENP7, Z-RLRGG-aminoluciferin luminescence, 40 min; inhibition, % at 5 µM; 330,000 compounds, 1.5% hits; AID 434973, 2010;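 active means inhibition above about 50% at the single test dose, limit read from the data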;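 further: plate controls were DMSO with enzyme for no effect and no enzyme buffer wells for full effect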
# Target sequence (Q9BQF6 706-1050 limits assumed): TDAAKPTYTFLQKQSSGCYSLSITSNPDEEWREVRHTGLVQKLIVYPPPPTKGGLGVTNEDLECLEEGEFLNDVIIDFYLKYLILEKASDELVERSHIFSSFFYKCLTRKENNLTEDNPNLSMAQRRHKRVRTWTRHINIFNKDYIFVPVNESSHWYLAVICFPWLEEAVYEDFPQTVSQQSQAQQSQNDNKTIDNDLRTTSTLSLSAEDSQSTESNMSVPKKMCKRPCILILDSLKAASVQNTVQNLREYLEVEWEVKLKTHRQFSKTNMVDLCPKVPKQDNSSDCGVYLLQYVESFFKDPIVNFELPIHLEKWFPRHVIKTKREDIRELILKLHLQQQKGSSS
# SENP8 confirm – SENP8 protease inhibitors, retest, confirmation, biochemical, luminescence, single concentration | shares compounds with SENP7 block | Recombinant SENP8, Z-RLRGG-aminoluciferin luminescence, 60 min | inhibition, % at 12.5 µM | 6,200 compounds, 40% hits;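 active means mean inhibition across replicates above about 50%, limit read from the data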
# SENP6 confirm – SENP6 protease inhibitors, confirmation, biochemical, luminescence, single concentration | 6,200 compounds, 58% hits | recombinant SENP6, Z-RLRGG-aminoluciferin luminescence | shares compounds with SENP7 block | inhibition, % at 12.5 µM
# SENP7 conf – SENP7 protease inhibitors, retest, confirmation, biochemical, luminescence, single concentration. inhibition, % at 12.5 µM. recombinant SENP7, Z-RLRGG-aminoluciferin luminescence, 40 min. shares compounds with SENP7 block. 6,200 compounds, 69% hits. AID 488917, 2010
# Casp3 SENP sel – caspase-3 protease inhibitors, confirmation, selectivity assay for SENP inhibitor project, biochemical, single concentration; shares compounds with SENP7 block; purified caspase-3, Z-DEVD-aminoluciferin luminescence, 60 min; inhibition, % at 12.5 µM; 6,200 compounds, 60% hits; AID 488918, 2010;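 active means mean inhibition above about 50%, limit read from the data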;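 further: plate controls were enzyme with DMSO for no effect and wells without caspase-3 for full effect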
# Target sequence (P42574 28-227 limits assumed): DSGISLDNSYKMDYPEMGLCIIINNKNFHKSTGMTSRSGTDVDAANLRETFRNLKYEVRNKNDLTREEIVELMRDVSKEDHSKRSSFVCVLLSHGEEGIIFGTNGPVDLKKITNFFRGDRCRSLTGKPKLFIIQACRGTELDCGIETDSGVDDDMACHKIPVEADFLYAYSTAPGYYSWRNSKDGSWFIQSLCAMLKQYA
# Luc interf – counter-screen for SENP inhibitors: luminescence interference; AID 488919; 6,200 compounds, 39% hits; shares compounds with SENP7 block; Pre-incubated SENP8/Z-RLRGG-aminoluciferin, luciferase luminescence interference; inhibition, % at 12.5 µM;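 active means mean inhibition above about 50% when retested at one dose, limit read from the data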;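 further: plate controls were DMSO wells with completed reaction for no effect and substrate without enzyme for full effect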
# * hit, by the source's call; nt = no result shown. A selection: hits, their analogues and other compounds. The true share with any hit is near 2.6%.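 How the source made its calls, unless noted: active means mean inhibition above about 50% in the one-dose retest (limit read from the data); inactive means the rest.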
SMILES,SENP6 inh,SENP1 inh,SENP8 block-1,SENP8 block-2,Platelet DG rel,SENP7 block,SENP8 confirm,SENP6 confirm,SENP7 conf,Casp3 SENP sel,Luc interf
CCC(C)/C(C)=N/Nc1ccc(S(N)(=O)=O)cc1[N+](=O)[O-] (centres undefined),-33.4,2.9,31.5,0.7,18.1,-8.9,nt,nt,nt,nt,nt
Oc1ccc(/C=N/N2CCCCC2)c(O)c1O,56.0*,37.5*,51.6*,19.7,3.5,10.5,-4.1,8.1,4.6,2.8,1.0
O=C(CN1C(=O)S/C(=C/C=C/c2ccccc2)C1=O)Nc1ccc(C(=O)O)cc1,28.7,-1.9,-130.2,5.9,3.0,5.3,nt,nt,nt,nt,nt
N/C(=N\OC(=O)c1ccccc1[N+](=O)[O-])c1ccccn1,54.0*,0.8,-2.2,41.6,29.5,61.4*,64.7*,60.8*,-6.8,86.2*,66.5*
CC(C)[C@@H](C(=O)NC1CCN(Cc2ccccc2)CC1)N1C(=O)N2CCc3c([nH]c4ccccc34)[C@@]2(C)C1=O,-1.6,-2.5,19.9,-0.5,-2.1,0.9,nt,nt,nt,nt,nt
O=C(CCCN1C(=O)/C(=C/c2ccc3c(c2)OCO3)SC1=S)Nc1ccc(C(=O)O)cc1,92.6*,8.3,29.3,85.8*,0.5,78.1*,-13.4,3.4,13.6,16.4,16.3
COc1ccc(C(=O)Nc2nc3c(s2)Cc2cc(OC)ccc2-3)cc1,81.7*,-37.8,-59.0,89.6*,6.1,93.3*,28.6,67.6*,50.3*,18.9,4.2
CCOC(=O)c1c(N)sc(C(=O)Nc2ccccc2F)c1C,81.1*,2.6,-72.8,73.7*,22.6,78.3*,62.8*,63.0*,87.5*,67.1*,32.6
CSCCC(=O)N1CCC(n2nccc2NC(=O)CCc2ccccc2)CC1,0.6,2.6,10.1,-7.7,-4.9,-10.5,nt,nt,nt,nt,nt
N#Cc1c(-c2ccccc2Cl)noc1/C=C/Nc1ccc(C(=O)O)cc1,94.8*,-51.0,-338.1,95.3*,-1.4,68.7*,88.7*,97.0*,97.2*,84.1*,11.9
Cc1ccccc1NC(=O)c1ccc(Cn2cc([N+](=O)[O-])cn2)o1,1.4,-2.3,1.1,0.2,1.5,2.8,nt,nt,nt,nt,nt
O=C(/C=C/c1ccc(Cl)c(Cl)c1)N1CCc2ccccc21,9.2,1.4,15.3,-12.4,1.2,66.4*,-12.6,-8.0,-6.5,8.0,0.6
O=C(Nc1cccc(C(F)(F)F)c1)c1cc[n+]([O-])cc1,-30.7,3.0,4.4,-6.7,5.2,-7.4,nt,nt,nt,nt,nt
Cc1ccccc1-c1nc2cc(N)ccc2o1,71.6*,-25.6,-264.2,59.9*,0.6,74.2*,9.1,8.6,-3.0,0.3,0.9
CCOc1ccc(NC(=O)c2nccnc2CO)cc1,52.7*,0.0,-11.9,14.4,19.8,47.5,37.6,34.8,74.1*,82.4*,55.3*
CC(C)(C)C(=O)NC(=S)Nc1ccc(S(=O)(=O)Nc2nccs2)cc1,-6.0,4.2,3.3,1.8,3.9,3.9,nt,nt,nt,nt,nt
N/C(=N\OC(=O)COc1ccccc1Cl)c1ccccn1,nt,-2.4,17.5,nt,nt,nt,nt,nt,nt,nt,nt
Cc1ccc(NC2=Nc3ccccc3CS2)cc1,82.9*,0.8,27.3,75.0*,-13.1,92.0*,49.7,82.6*,94.9*,85.1*,5.8
CCOC(=O)c1c(C)[nH]c(C)c1S(=O)(=O)N1CCC(c2ccccc2)C1 (centres undefined),-3.4,1.0,11.7,-2.4,-4.1,3.1,nt,nt,nt,nt,nt
Cc1ccc2c(c1)c1c3n2CCN(C(=O)CN2CCN(C)CC2)C3CCC1 (centres undefined),3.3,3.4,-118.0,1.5,-3.9,6.3,nt,nt,nt,nt,nt
Fc1ccc(COc2ccc(C(=S)N3CCCC3)cc2)cc1,62.2*,1.2,11.8,38.0,5.7,40.0,60.1*,54.2*,75.5*,46.0,28.1
O=C(Nc1ccccc1)Oc1ccc[nH]c1=O,74.5*,2.7,17.6,11.3,8.1,43.7,-21.7,-14.5,2.3,11.8,15.1
Cc1ccccc1N1CC(=O)N(c2ccccc2C)CC1=O,1.0,-0.8,25.8,-0.4,3.8,2.2,nt,nt,nt,nt,nt
Cc1ccc(-n2ncc3c2ncn2c(C)nnc32)cc1C,53.7*,2.9,-246.2,46.9,nt,-8.9,49.8,44.7,72.8*,75.5*,12.9
O=C(NCc1ccccc1)C(=O)NCC(c1ccco1)N1CCOCC1 (centres undefined),14.8,0.0,16.0,7.0,-12.4,0.5,nt,nt,nt,nt,nt
SMILES,SENP6 inh,SENP1 inh,SENP8 block-1,SENP8 block-2,Platelet DG rel,SENP7 block,SENP8 confirm,SENP6 confirm,SENP7 conf,Casp3 SENP sel,Luc interf
CCN1CCCC(NC(=O)c2scc3c2CCCC3)C1 (centres undefined),-14.2,-0.8,3.5,-10.7,7.6,0.3,nt,nt,nt,nt,nt
O=C(O)CSCC(=O)N1CCCN(c2nccc(C(F)(F)F)n2)CC1,-4.5,1.4,-8.3,-3.8,-0.6,-6.7,nt,nt,nt,nt,nt
COc1ccc(-c2nnc3ccc(SCC(=O)Nc4cc(C)on4)nn23)cc1OC,-20.1,1.1,14.8,-3.9,5.6,-18.5,nt,nt,nt,nt,nt
N/C(=N\OC(=O)c1ccc2c(c1)OCO2)c1ccc(Cl)cc1,87.0*,-1.3,0.0,76.1*,-4.6,-5.6,23.3,67.6*,94.4*,86.2*,17.8
Cc1ccc(C(=O)Nc2nc3ccc(S(C)(=O)=O)cc3s2)cc1C,2.7,1.2,-38.1,9.2,-0.3,6.1,nt,nt,nt,nt,nt
CCCCSc1ncc(C(=O)OCC)c(N)n1,23.9,0.4,12.3,-4.3,-0.2,21.6,nt,nt,nt,nt,nt
Cn1nnnc1SCCNC(=O)C1CCC(=O)N(Cc2ccccc2F)C1 (centres undefined),9.2,0.6,7.9,1.4,8.6,-6.2,nt,nt,nt,nt,nt
O=C(COC(=O)CC12CC3CC(CC(C3)C1)C2)Nc1ncc(Cl)cc1Cl,-6.5,-1.0,-0.2,-4.1,4.9,-6.0,nt,nt,nt,nt,nt
COc1ccc(/C=C2\OC(=O)c3c(OC)cccc32)cc1OC,61.7*,-23.4,-486.8,47.4,4.4,45.4,3.4,12.0,83.5*,61.4*,13.7
